# Legend:
# Type in all cases: functional, cell-based
# A549 = test: Antiproliferative activity against human A549 cells after 48 hrs by MTT assay; details: A549, 48 h
# In short: (§1)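 Cells seeded in 96-well plates and exposed to compounds for 48 h at 37 °C, 5% CO2. MTT (0.5 mg/mL) then added for 4 h. Supernatant removed, formazan dissolved in DMSO, and OD read at 570 nm. Cisplatin served as positive control.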
# SGC-7901 = test: Antiproliferative activity against human SGC7901 cells after 48 hrs by MTT assay; details: SGC-7901, 48 h; in short: as §1
# HeLa = test: Antiproliferative activity against human HeLa cells after 48 hrs by MTT assay; in short: as §1
# Raji = test: Antiproliferative activity against human Raji cells after 48 hrs by MTT assay
# In short: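 Human B-lymphoma Raji line kept in RPMI-1640 with 10% FBS and 100 U/mL penicillin at 37 °C, 5% CO2, humidified. Cells were plated in 96 wells and treated with compounds for 48 h. MTT (0.5 mg/mL) was added for 4 h, then formazan was taken up in DMSO after supernatant removal and read at 570 nm. Cisplatin served as positive control.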
SMILES,IC50 (A549) [µM],IC50 (SGC-7901) [µM],IC50 (HeLa) [µM],IC50 (Raji) [µM]
CCOC(=O)[C@]1(C)CCC[C@@]2(C)[C@@H]3CC[C@@]4(C)C[C@]3(CC[C@@H]21)c1cnn(-c2cccc(Cl)c2)c14,28.2,26.3,> 50,9.54
CCOC(=O)[C@]1(C)CCC[C@@]2(C)[C@@H]3CC[C@@]4(C)C[C@]3(CC[C@@H]21)c1cnn(-c2ccccc2F)c14,27,35.6,> 50,4.15
CCOC(=O)[C@]1(C)CCC[C@@]2(C)[C@@H]3CC[C@@]4(C)C[C@]3(CC[C@@H]21)[C@@H]1CN(c2ccc(C)cc2C)N=C14,> 50,28.5,> 50,11.2
CCOC(=O)[C@]1(C)CCC[C@@]2(C)[C@@H]3CC[C@@]4(C)C[C@]3(CC[C@@H]21)[C@@H]1CN(c2ccc([N+](=O)[O-])cc2)N=C14,> 50,> 50,> 50,> 50
CCOC(=O)[C@]1(C)CCC[C@@]2(C)[C@@H]3CC[C@@]4(C)C[C@]3(CC[C@@H]21)[C@@H]1CN(c2cccc(Cl)c2)N=C14,> 50,> 50,> 50,4.57
CCOC(=O)[C@]1(C)CCC[C@@]2(C)[C@@H]3CC[C@@]4(C)C[C@]3(CC[C@@H]21)[C@@H]1CN(c2ccccc2F)N=C14,32.6,34.7,> 50,17.2
CCOC(=O)[C@]1(C)CCC[C@@]2(C)[C@@H]3CC[C@@]4(C)C[C@]3(CC[C@@H]21)[C@@H]1CN(c2ccc(C)cc2)N=C14,13.7,29.4,29.1,3.91
CCOC(=O)[C@]1(C)CCC[C@@]2(C)[C@@H]3CC[C@@]4(C)C[C@]3(CC[C@@H]21)c1cnn(-c2ccccc2Cl)c14,21.5,25.4,34.6,10.1
CCOC(=O)[C@]1(C)CCC[C@@]2(C)[C@@H]3CC[C@@]4(C)C[C@]3(CC[C@@H]21)c1cnn(-c2ccc(Br)cc2)c14,23.1,29.6,> 50,4.78
CCOC(=O)[C@]1(C)CCC[C@@]2(C)[C@@H]3CC[C@@]4(C)C[C@]3(CC[C@@H]21)c1cnn(-c2ccccc2C)c14,19,35.3,15.2,7.71
CCOC(=O)[C@]1(C)CCC[C@@]2(C)[C@@H]3CC[C@@]4(C)C[C@]3(CC[C@@H]21)c1cnn(-c2ccc(F)cc2)c14,22.3,25.6,> 50,7.01
CCOC(=O)[C@]1(C)CCC[C@@]2(C)[C@@H]3CC[C@@]4(C)C[C@]3(CC[C@@H]21)[C@@H]1CN(c2cc(C)cc(C)c2)N=C14,> 50,> 50,> 50,> 50
CCOC(=O)[C@]1(C)CCC[C@@]2(C)[C@@H]3CC[C@@]4(C)C[C@]3(CC[C@@H]21)[C@@H]1CN(c2cccc([N+](=O)[O-])c2)N=C14,> 50,> 50,> 50,> 50
C[C@@]12CC[C@@H]3[C@@](CC[C@H]4[C@@]3(C)CCC[C@@]4(C)C(=O)O)(CC1=O)C2 [ISOSTEVIOL],> 50,> 50,> 50,> 50
CCOC(=O)[C@]1(C)CCC[C@@]2(C)[C@@H]3CC[C@@]4(C)C[C@]3(CC[C@@H]21)c1cnn(-c2ccc(C)cc2C)c14,16.5,18.7,43.3,6.55
CCOC(=O)[C@]1(C)CCC[C@@]2(C)[C@@H]3CC[C@@]4(C)C[C@]3(CC[C@@H]21)[C@@H]1CN(c2ccc(Cl)c(Cl)c2)N=C14,> 50,> 50,> 50,> 50
CCOC(=O)[C@]1(C)CCC[C@@]2(C)[C@@H]3CC[C@@]4(C)C[C@]3(CC[C@@H]21)c1cnn(-c2c(C)cccc2C)c14,11.8,9.17,20.3,2.09
CCOC(=O)[C@]1(C)CCC[C@@]2(C)[C@@H]3CC[C@@]4(C)C[C@]3(CC[C@@H]21)[C@@H]1CN(c2cccc(Cl)c2Cl)N=C14,> 50,> 50,> 50,22.1
CCOC(=O)[C@]1(C)CCC[C@@]2(C)[C@@H]3CC[C@@]4(C)C[C@]3(CC[C@@H]21)c1cnn(-c2cc(Cl)cc(Cl)c2)c14,> 50,> 50,> 50,15.8
CCOC(=O)[C@]1(C)CCC[C@@]2(C)[C@@H]3CC[C@@]4(C)C[C@]3(CC[C@@H]21)[C@@H]1CN(c2ccccc2Cl)N=C14,> 50,> 50,> 50,> 50
CCOC(=O)[C@]1(C)CCC[C@@]2(C)[C@@H]3CC[C@@]4(C)C[C@]3(CC[C@@H]21)c1cnn(-c2c(Cl)cccc2Cl)c14,33.2,27.1,34.9,5.7
CCOC(=O)[C@]1(C)CCC[C@@]2(C)[C@@H]3CC[C@@]4(C)C[C@]3(CC[C@@H]21)[C@@H]1CN(c2cc(Cl)cc(Cl)c2)N=C14,> 50,> 50,24.6,> 50

# Source: ChEMBL document CHEMBL2401716, “Design and stereoselective synthesis of novel isosteviol-fused pyrazolines and pyrazoles as potential anticancer agents” (Eur J Med Chem, 2013)
